These results are taken from ChEMBL document CHEMBL4402514, “Norepinephrine-Transporter-Targeted and DNA-Co-Targeted Theranostic Guanidines” (J Med Chem, 2020).

Data set [1] can be described thus: Stability in mouse serum incubated up to 6 hrs by HPLC analysis. In kind it is ADME, cell-free.
A short description of data set [2]: Drug uptake in human SK-N-SH cells assessed as [125I]-2'-deoxy-5-iodo-uridine level at 38 kBq/mL after 1 hr by gamma counting method. In kind it is ADME, cell-based. A digest of the protocol:
(§1)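 SK-N-SH cells were exposed to 125I compound at an extracellular 38 kBq/mL for 1 h or continuously for 24 h. Cell-associated 125I was gamma-counted per cell.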

Data set [3] in a line: Drug uptake in human SK-N-SH cells assessed as [125I]-2'-deoxy-5-iodo-uridine level at 38 kBq/mL after 24 hrs by gamma counting method. In kind it is ADME, cell-based. A digest of the protocol:
as §1

Data set [4] can be described thus: Dissociation constant, pKa of compound. Type of data set: physicochemical.
The nature of data set [5]: Partition coefficient, logP of compound. The conditions noted are these: octanol/water. Type of data set: physicochemical.
Data set [6] can be described thus: Half life in human serum incubated up to 24 hrs by HPLC analysis. In kind it is ADME, cell-free.
The nature of data set [7]: Stability in human serum assessed as intact compound level after 5 mins by HPLC analysis. In kind it is ADME, cell-free. The conditions noted are these: read-out: Stability. Summed up:
(§2)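 Radioiodinated guanidines were incubated in mouse, human or pig serum and analyzed by radio-HPLC on a C18 column at 0.8 mL/min. The gradient was 0–95% CH3CN over 50 min, then 95% for 20 min. Intact compound was fitted to monoexponential degradation to give half-life. Values are average ± std err.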

The nature of data set [8]: Stability in human serum assessed as intact compound level after 60 mins by HPLC analysis. Type of data set: ADME, cell-free. To be noted: read-out: Stability. A digest of the protocol: as §2
Data set [9] can be described thus: Stability in human SK-N-SH cells assessed as parent compound level after 24 hrs by HPLC analysis. To be noted: read-out: Stability. Type of data set: ADME, cell-based. Summed up: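 The compound was incubated 24 h in cell culture medium without cells or with SK-N-SH cells. Intact compound and 125IUdR catabolite were quantified by radio-HPLC on a C18 column at 0.8 mL/min, with a 0–95% CH3CN gradient over 50 min and 95% for 20 min.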

Data set [10] in a line: Stability in mouse serum incubated up to 24 hrs by HPLC analysis. In kind it is ADME, cell-free.
The nature of data set [11]: Drug uptake in human SK-N-SH cells using 125I labelled compound by gamma counting method. In kind it is ADME, cell-based.
Data set [12] in a line: Drug recovery in mouse N1E-115 cells assessed as [125I]-2'-deoxy-5-iodo-uridine level in nucleus after 24 hrs by gamma counting method relative to control. Type of data set: ADME, cell-based. To be noted: n1e-115, 24 h, in the assay text read “in DNA” for “in nucleus”. Summed up: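 N1E-115 murine neuroblastoma cells were incubated 24 h with 125I agent. Subcellular fractions (cytoplasm, nucleus, DNA pellet) were gamma-counted as percentage of recovered 125I.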

Data set [13] in a line: Drug uptake in human SK-N-SH cells assessed as level of 125I-incorporation into DNA after 1 hr and followed by compound washout with non-radioactive medium/PBS and measured immediately by gamma counting method relative to control. In kind it is ADME, cell-based. Summed up: (§3)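 SK-N-SH cells exposed to the 125I-labelled guanidine for 1 h, then washed with nonradioactive medium and PBS. Cells were either processed at once (1 h) or given fresh nonradioactive medium and returned to the incubator for 23 h (24 h). Subcellular fractions (cytoplasm, DNA) were counted by γ-counter. Values are mean and SD, n ≥ 3.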

Data set [14] is described as follows: Drug uptake in human SK-N-SH cells assessed as level of 125I-incorporation into DNA incubated 1 hr followed by compound washout with non-radioactive medium/PBS and measured after 23 hrs by gamma counting method relative to control. Type of data set: ADME, cell-based. A digest of the protocol: as §3
Data set [15] deals with T1, Sodium-dependent noradrenaline transporter (Homo sapiens, UniProt P23975). The data set can be described thus: Substrate activity at NET in human SK-N-SH cells assessed as drug uptake per cell at 37 kBq/ml incubated for 1 hr in presence of nonradioactive MIBG at 37 degC by filtration based gamma counting method. Type of data set: ADME.
T1 sequence (P23975 whole entry): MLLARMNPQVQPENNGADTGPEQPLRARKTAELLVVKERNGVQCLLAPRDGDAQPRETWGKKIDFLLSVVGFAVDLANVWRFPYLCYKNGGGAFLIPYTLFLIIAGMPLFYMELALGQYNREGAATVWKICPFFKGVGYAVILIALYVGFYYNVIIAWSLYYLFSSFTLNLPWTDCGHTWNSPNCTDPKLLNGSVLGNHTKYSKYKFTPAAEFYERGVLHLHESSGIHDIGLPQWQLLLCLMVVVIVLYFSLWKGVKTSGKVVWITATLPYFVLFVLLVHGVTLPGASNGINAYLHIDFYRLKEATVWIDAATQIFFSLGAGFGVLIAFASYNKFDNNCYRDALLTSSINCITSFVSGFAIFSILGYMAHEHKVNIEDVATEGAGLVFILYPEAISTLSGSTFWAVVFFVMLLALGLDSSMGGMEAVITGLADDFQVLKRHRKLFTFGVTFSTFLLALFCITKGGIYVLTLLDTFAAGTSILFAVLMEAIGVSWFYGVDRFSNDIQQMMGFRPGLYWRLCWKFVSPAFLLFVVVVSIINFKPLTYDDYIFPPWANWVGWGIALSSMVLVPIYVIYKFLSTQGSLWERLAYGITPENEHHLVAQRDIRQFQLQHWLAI
Data set [16] has as its target T1, Sodium-dependent noradrenaline transporter. Kind of data set: Substrate activity at NET in human SK-N-SH cells assessed as drug uptake per cell at 37 kBq/ml incubated for 1 hr in presence of nonradioactive MIBG at 4 degC by filtration based gamma counting method. In kind it is ADME.
The nature of data set [17]: Drug uptake in cytoplasm of human SK-N-SH cells at 39.3 +/- 0.3 kBq/mL after 1 hr and followed by compound washout with non-radioactive medium/PBS and measured immediately by gamma counting method relative to control. In kind it is ADME, subcellular. A digest of the protocol:
(§4)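 SK-N-SH cells were exposed 1 h to 125I compound (≈39–40 kBq/mL), then washed with nonradioactive medium and PBS. Cells were processed immediately (1 h) or re-incubated in fresh medium for 23 h (24 h). Cytoplasmic, nuclear and DNA fractions were gamma-counted.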

Data set [18] is described as follows: Drug uptake in cytoplasm of human SK-N-SH cells at 39.3 +/- 0.3 kBq/mL after 24 hrs by gamma counting method relative to control. In kind it is ADME, subcellular. A digest of the protocol: as §4
Data set [19] concerns SK-N-SH. The data set can be described thus: Anticlonogenic activity against human SK-N-SH cells assessed as number of colonies at 39.3+/- 0.3 kBq/mL after 1 hr by crystal violet staining based assay. Type of data set: functional. Summed up: (§5)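 SK-N-SH cells exposed for 1 h to 125I-MIBG (39.3 ± 0.3 kBq/mL extracellular) or IDG (40 ± 0.5 kBq/mL). For the 1 h group, cells were washed with nonradioactive medium and PBS, harvested with trypsin and replated for the clonogenic assay. For the 24 h group, cells were washed, given fresh nonradioactive medium and incubated a further 23 h before plating. Colonies were counted.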

The test system of data set [20] is SK-N-SH. The data set can be described thus: Anticlonogenic activity against human SK-N-SH cells assessed as number of colonies at 39.3+/- 0.3 kBq/mL after 24 hr by crystal violet staining based assay. Type of data set: functional. A digest of the protocol:
as §5

Data set [21] is described as follows: Drug level in tumor of NCR nu/nu mouse xenografted with human BE(2)-C cells at 0.44 +/- 0.1 MBq administered intratumorally after 24 hrs by gamma counting method. Type of data set: ADME, tissue-based, Neoplasm. The conditions noted are these: in vivo, other. Summed up:
(§6)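 Athymic Ncr nu/nu female and male mice bearing subcutaneous BE(2)-C xenografts received intratumor injections of the 125I agent. Tissues, tumor and blood were collected at 24 h and counted for radioactivity, expressed as %ID/g. Tumor-to-blood ratios were derived.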
On the technique in general: In xenograft studies the graft and the host belong to different species.

Data set [22] can be described thus: Ratio of tumor to blood concentration in NCR nu/nu mouse xenografted with human BE(2)-C cells at 0.44 +/- 0.1 MBq administered intratumorally after 24 hrs by gamma counting method. To be noted: tumour, other. In kind it is ADME, tissue-based. A digest of the protocol: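 Athymic Ncr nu/nu female and male mice bearing subcutaneous BE(2)-C xenografts were given a single intratumoral injection of the 125I-labelled agent. Tumor and tissues were collected at 24 h, 125I was γ-counted, and uptake was expressed as %ID/g. The tumor-to-blood ratio was derived from the %ID/g values.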

A short description of data set [23]: Drug level in adrenal gland of NCR nu/nu mouse xenografted with human BE(2)-C cells at 0.44 +/- 0.1 MBq administered intratumorally after 24 hrs by gamma counting method. In kind it is ADME, tissue-based. To be noted: in vivo, other. A digest of the protocol:
as §6

Data set [24] is described as follows: Drug level in tumor of NCR nu/nu mouse xenografted with human BE(2)-C cells at 0.83 +/- 0.09 MBq administered intratumorally after 24 hrs by gamma counting analysis. In kind it is ADME, tissue-based, Neoplasm. To be noted: in vivo, other. Summed up: as §6

In general, pKa refers to the negative logarithm of the acid dissociation constant. Read a high pKa as a group that holds its proton tightly. The logP is the decadic logarithm of the partition coefficient of the neutral form, usually between octanol and water. High values mean a more lipophilic compound, low ones a more hydrophilic compound. As to `N=C(N)NC[C@H]1O[C@@H](n2cc([125I])c(=O)[nH]c2=O)C[C@@H]1O`, the Stability result in data set [1] is “Unstable”. Besides, the Drug uptake in data set [2] came out at 0.00001 mBq; in [3], 0.00054 mBq. Moreover, the pKa in [4] is 11.5. Besides, the logP in data set [5] is -1.3.

As usually defined, the half-life is the time in which the quantity being followed falls by half. As for `N=C(N)NCCCCCC(=O)OC[C@H]1O[C@@H](n2cc([125I])c(=O)[nH]c2=O)C[C@@H]1O`, the half-life in data set [6] was 53.4 min. Moreover, in data set [7], the remaining at 5 min was found to be 77%. Moreover, the remaining at 1 h in data set [8] came out at 47%. Moreover, the remaining at 24 h in data set [9] worked out at 30%. Further, the Stability entry in data set [10] is “Unstable”. Further, the Drug uptake entry in data set [11] was “Dose-dependent effect and Tde”. The Drug recovery in data set [12] is listed as more than 99%. For the same molecule, the pKa in data set [4] is 12.2. The same molecule yielded a logP in data set [5] of -0.2.

Molecule `CC(C)(C)c1cc(C(C)(C)C)c2c(c1F)COP(=O)(OC[C@H]1O[C@@H](n3cc([125I])c(=O)[nH]c3=O)C[C@@H]1OC(=O)CCCCCNC(=N)N)O2` (some centres undefined) had a half-life in [6] of 900 min. Besides, the Stability result in data set [10] was “Unstable”. Further, the Drug uptake result is “Dose-dependent effect and Tde” in data set [11]; 14% in data set [13]; 42% in data set [14]; 1.85 mBq in data set [15]; 0.05 mBq in data set [16]. This molecule also displayed a pKa in data set [4] of 12.1. The logP in data set [5] worked out at 4.58.

In [6], `N=C(N)NCCC(=O)OC[C@H]1O[C@@H](n2cc([125I])c(=O)[nH]c2=O)C[C@@H]1O` gave a half-life of 23.4 min. For the same molecule, the Stability entry in data set [10] is reported as “Unstable”. Further, in data set [11], the Drug uptake result was “Dose-dependent effect and Tde”. The molecule also had a pKa in data set [4] of 11.9. Moreover, the logP in data set [5] is -1.48.

On to `N=C(N)NCc1ccc(C(=O)OC[C@H]2O[C@@H](n3cc([125I])c(=O)[nH]c3=O)C[C@@H]2O)cc1`, for which, in data set [6], the half-life was 45.6 min. Further, in [10], the Stability result is “Unstable”. Besides, the Drug uptake entry in data set [11] was “Dose-dependent effect and Tde”. This molecule displayed a pKa in data set [4] of 11.9. The log partition coefficient (logP) in [5] was 0.26.

With `N=C(N)NCc1cccc([125I])c1`, the Drug recovery in data set [12] turned out to be 0%. Moreover, the Drug uptake in [17] was 87%; in data set [18] it was 74%; in [21], 1.85 % ID/g; in [23] it was 4.64 % ID/g; in data set [24], 1.85 % ID/g. For the same molecule, the Activity amounted to 229 in [19] and 250 in data set [20]. Moreover, the Ratio in data set [22] is 19.

As for `N=C(N)NCc1cccc(I)c1` [IOBENGUANE], in data set [4], the pKa stood at 11.8. The molecule also returned a logP in data set [5] of 1.63.
